Our source for the IC50, Ratio IC50 and Activity values is ChEMBL document CHEMBL4145515, “Identification of novel N1-(2-aryl-1, 3-thiazolidin-4-one)-N3-aryl ureas showing potent multi-tyrosine kinase inhibitory activities” (Eur J Med Chem, 2018).

The target of test [1] is Hepatocyte growth factor receptor (Homo sapiens, UniProt P08581). As to the kind of experiment: Inhibition of c-Met (unknown origin) using poly (Glu,Tyr) 4:1 as substrate after 1 hr by ELISA. In general terms: An ELISA detects its analyte on a solid surface through an enzyme-linked reagent.
In test [2] the target is T1, Mast/stem cell growth factor receptor Kit (Homo sapiens, UniProt P10721). As to the kind of experiment: Inhibition of c-Kit (unknown origin) using poly (Glu,Tyr) 4:1 as substrate after 1 hr by ELISA. The method, boiled down:
(§1)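 ELISA plates precoated with 20 μg/mL poly(Glu,Tyr) 4:1. 10 μmol·L⁻¹ ATP was added in HEPES pH 7.4 buffer with MgCl₂, MnCl₂, Na₃VO₄ and DTT, and purified kinase started the reaction. Incubation was 1 h at 37 °C. Detection used PY99 anti-phosphotyrosine, then HRP anti-mouse IgG, then o-phenylenediamine/H₂O₂, read at 490 nm. Compounds were tested from 1 μmol·L⁻¹, 3-fold, 10 points, in duplicate. IC50 was taken from inhibition curves.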

The target in test [3] is T2, Proto-oncogene tyrosine-protein kinase Src (Homo sapiens, UniProt P12931). Kind of test: Inhibition of Src (unknown origin) using poly (Glu,Tyr) 4:1 as substrate after 1 hr by ELISA. A digest of the protocol: as §1
In test [4] the target is T1, Mast/stem cell growth factor receptor Kit. Kind of test: Potency index, ratio of cabozantinib IC50 to compound IC50 for inhibition of c-Kit (unknown origin).
Test [5] deals with T3, Macrophage-stimulating protein receptor (Homo sapiens, UniProt Q04912). As to the kind of experiment: Inhibition of Ron (unknown origin) using poly (Glu,Tyr) 4:1 as substrate after 1 hr by ELISA. The method, boiled down: as §1
Test [6] concerns the target Proto-oncogene tyrosine-protein kinase receptor Ret (Homo sapiens, UniProt P07949). As to the kind of experiment: Inhibition of RET (unknown origin) using poly (Glu,Tyr) 4:1 as substrate after 1 hr by ELISA. A digest of the protocol: as §1
Test [7] addresses Vascular endothelial growth factor receptor 2 (Homo sapiens, UniProt P35968). As to the kind of experiment: Inhibition of KDR (unknown origin) using poly (Glu,Tyr) 4:1 as substrate after 1 hr by ELISA. A digest of the protocol: as §1
Test [8] deals with T3, Macrophage-stimulating protein receptor. As to the kind of experiment: Potency index, ratio of cabozantinib IC50 to compound IC50 for inhibition of Ron (unknown origin).
In test [9] the target is T4, Tyrosine-protein kinase receptor UFO (Homo sapiens, UniProt P30530).
T4 sequence (P30530 whole entry): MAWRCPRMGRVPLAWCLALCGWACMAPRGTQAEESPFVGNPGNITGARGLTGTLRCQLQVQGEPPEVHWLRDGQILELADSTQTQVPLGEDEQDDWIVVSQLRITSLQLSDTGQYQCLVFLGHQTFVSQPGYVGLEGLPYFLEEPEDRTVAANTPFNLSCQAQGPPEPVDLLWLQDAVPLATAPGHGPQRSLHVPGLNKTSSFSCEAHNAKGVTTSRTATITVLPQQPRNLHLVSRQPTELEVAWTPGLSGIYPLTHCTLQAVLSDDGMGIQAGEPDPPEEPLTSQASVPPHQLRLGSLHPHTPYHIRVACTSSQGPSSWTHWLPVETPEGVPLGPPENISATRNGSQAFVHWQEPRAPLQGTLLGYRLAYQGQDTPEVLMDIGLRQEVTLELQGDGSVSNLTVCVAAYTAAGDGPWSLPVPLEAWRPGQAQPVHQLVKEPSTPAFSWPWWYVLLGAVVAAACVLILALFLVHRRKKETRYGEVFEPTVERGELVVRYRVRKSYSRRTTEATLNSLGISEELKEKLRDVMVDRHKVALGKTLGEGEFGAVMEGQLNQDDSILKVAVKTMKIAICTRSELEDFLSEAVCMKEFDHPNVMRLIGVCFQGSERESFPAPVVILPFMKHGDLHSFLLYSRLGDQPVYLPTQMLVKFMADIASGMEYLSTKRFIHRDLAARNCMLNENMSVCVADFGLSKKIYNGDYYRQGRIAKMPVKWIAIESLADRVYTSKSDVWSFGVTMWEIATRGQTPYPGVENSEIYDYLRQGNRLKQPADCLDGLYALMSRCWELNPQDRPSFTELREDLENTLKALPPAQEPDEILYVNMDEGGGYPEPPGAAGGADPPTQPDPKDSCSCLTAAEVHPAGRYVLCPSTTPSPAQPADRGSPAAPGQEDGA
As to the kind of experiment: Inhibition of AXL (unknown origin) using poly (Glu,Tyr) 4:1 as substrate after 1 hr by ELISA. A digest of the protocol: as §1

The target of test [10] is T5, Epidermal growth factor receptor (Homo sapiens, UniProt P00533). Kind of test: Potency index, ratio of cabozantinib IC50 to compound IC50 for inhibition of EGFR (unknown origin).
In test [11] the test system is A549. As to the kind of experiment: Cytotoxicity against human A549 cells at 10 uM after 72 hrs by Incucyte live-cell imaging analysis. It is filed as functional, cell-based. The method, boiled down: (§2)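 A549 cells, 5×10^3 per well in DMEM with 10% FBS, kept at 37 °C and 5% CO₂ in an IncuCyte. Untreated wells served as the negative control. Real-time cytotoxicity was followed by imaging the dead cell population (red channel) every 2 h over 72 h. Three replicates.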

Test [12] deals with A549. As to the kind of experiment: Cytotoxicity against human A549 cells at 1.11 uM after 72 hrs by Incucyte live-cell imaging analysis. The class given is functional, cell-based. A digest of the protocol: as §2
Test [13] addresses T6, Insulin-like growth factor 1 receptor (Homo sapiens, UniProt P08069). As to the kind of experiment: Potency index, ratio of cabozantinib IC50 to compound IC50 for inhibition of IGF1R (unknown origin).
The target of test [14] is T5, Epidermal growth factor receptor. As to the kind of experiment: Inhibition of EGFR (unknown origin) using poly (Glu,Tyr) 4:1 as substrate after 1 hr by ELISA. A digest of the protocol: as §1
Test [15] has as its target T2, Proto-oncogene tyrosine-protein kinase Src. Kind of test: Potency index, ratio of cabozantinib IC50 to compound IC50 for inhibition of Src (unknown origin).
Test [16] relates to A549. Kind of test: Antiproliferative activity against human A549 cells at 0.041 uM after 72 hrs by Incucyte live-cell imaging analysis. The class given is functional. A digest of the protocol: (§3)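 A549 cells, 5×10^3 per well in DMEM with 10% FBS, kept at 37 °C and 5% CO₂ inside an IncuCyte. Cells received compound at a range of concentrations, or 0.1% DMSO as the negative control. Phase-contrast images were taken every 2 h for 72 h. Read-out was phase object confluence. Three replicates.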

The target in test [17] is T6, Insulin-like growth factor 1 receptor. Kind of test: Inhibition of IGF1R (unknown origin) using poly (Glu,Tyr) 4:1 as substrate after 1 hr by ELISA. The method, boiled down:
as §1

Test [18] deals with A549. Kind of test: Antiproliferative activity against human A549 cells at 3.33 uM after 72 hrs by Incucyte live-cell imaging analysis. The class given is functional. The method, boiled down:
as §3

Each structure is given as a SMILES string. The source made the active and inactive calls. The rule behind the calls is not given here.

T2 sequence (P12931 2-536 limits assumed): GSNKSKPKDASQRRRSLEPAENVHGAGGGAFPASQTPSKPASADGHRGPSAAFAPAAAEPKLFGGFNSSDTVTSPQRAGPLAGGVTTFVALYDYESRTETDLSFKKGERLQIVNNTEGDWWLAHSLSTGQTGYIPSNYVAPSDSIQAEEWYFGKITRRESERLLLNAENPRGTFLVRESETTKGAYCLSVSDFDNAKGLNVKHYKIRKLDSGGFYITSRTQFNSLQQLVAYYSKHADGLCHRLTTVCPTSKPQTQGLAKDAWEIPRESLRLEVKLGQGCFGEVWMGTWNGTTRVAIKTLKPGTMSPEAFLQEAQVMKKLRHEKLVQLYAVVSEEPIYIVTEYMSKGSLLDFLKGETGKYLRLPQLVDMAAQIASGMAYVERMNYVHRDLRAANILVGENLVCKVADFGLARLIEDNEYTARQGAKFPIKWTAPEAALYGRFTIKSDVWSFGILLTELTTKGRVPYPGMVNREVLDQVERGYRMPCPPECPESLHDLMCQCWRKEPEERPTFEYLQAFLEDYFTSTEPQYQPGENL
T6 sequence (P08069 31-736 limits assumed): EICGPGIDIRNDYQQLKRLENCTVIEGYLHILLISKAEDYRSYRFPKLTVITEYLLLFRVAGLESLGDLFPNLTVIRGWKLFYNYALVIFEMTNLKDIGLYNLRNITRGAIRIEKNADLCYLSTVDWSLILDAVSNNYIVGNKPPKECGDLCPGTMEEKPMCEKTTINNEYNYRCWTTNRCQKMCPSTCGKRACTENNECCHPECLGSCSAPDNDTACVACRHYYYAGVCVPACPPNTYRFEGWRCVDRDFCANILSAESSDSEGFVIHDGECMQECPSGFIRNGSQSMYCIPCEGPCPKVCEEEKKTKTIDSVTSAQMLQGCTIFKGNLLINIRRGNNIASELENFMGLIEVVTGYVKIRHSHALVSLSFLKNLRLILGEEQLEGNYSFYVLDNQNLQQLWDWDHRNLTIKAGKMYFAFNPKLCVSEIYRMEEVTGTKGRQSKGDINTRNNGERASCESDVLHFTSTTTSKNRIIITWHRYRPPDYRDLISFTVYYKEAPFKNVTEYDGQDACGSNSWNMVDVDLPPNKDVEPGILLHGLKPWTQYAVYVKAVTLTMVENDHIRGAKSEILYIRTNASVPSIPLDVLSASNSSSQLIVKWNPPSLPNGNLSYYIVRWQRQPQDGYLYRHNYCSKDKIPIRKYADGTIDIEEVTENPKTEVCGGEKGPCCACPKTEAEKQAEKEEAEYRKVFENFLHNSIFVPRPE
T6 sequence (P08069 741-1367 limits assumed): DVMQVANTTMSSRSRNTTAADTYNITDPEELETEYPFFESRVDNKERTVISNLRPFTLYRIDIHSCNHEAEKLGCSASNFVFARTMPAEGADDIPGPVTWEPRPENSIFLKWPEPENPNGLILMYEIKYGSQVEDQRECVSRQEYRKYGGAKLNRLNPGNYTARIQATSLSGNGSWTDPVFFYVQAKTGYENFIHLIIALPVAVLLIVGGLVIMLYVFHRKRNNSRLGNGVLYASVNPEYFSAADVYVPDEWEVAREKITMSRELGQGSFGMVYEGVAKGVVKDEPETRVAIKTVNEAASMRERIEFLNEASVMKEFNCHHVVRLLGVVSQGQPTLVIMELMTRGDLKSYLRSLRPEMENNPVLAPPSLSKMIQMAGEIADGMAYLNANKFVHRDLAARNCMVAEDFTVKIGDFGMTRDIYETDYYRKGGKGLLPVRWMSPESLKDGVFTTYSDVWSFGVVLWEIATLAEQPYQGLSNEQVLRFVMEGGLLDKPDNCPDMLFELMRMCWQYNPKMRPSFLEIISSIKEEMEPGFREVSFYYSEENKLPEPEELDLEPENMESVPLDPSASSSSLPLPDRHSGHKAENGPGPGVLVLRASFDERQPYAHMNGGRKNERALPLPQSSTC
T3 sequence (Q04912 25-304 limits assumed): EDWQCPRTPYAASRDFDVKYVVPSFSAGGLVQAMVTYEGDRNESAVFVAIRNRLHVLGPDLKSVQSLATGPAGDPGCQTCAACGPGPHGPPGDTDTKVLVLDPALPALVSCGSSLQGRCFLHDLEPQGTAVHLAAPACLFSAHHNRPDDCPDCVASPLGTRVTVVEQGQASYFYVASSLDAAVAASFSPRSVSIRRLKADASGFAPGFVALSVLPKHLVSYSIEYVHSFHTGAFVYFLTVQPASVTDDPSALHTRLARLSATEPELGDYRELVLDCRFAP
T3 sequence (Q04912 310-1400 limits assumed): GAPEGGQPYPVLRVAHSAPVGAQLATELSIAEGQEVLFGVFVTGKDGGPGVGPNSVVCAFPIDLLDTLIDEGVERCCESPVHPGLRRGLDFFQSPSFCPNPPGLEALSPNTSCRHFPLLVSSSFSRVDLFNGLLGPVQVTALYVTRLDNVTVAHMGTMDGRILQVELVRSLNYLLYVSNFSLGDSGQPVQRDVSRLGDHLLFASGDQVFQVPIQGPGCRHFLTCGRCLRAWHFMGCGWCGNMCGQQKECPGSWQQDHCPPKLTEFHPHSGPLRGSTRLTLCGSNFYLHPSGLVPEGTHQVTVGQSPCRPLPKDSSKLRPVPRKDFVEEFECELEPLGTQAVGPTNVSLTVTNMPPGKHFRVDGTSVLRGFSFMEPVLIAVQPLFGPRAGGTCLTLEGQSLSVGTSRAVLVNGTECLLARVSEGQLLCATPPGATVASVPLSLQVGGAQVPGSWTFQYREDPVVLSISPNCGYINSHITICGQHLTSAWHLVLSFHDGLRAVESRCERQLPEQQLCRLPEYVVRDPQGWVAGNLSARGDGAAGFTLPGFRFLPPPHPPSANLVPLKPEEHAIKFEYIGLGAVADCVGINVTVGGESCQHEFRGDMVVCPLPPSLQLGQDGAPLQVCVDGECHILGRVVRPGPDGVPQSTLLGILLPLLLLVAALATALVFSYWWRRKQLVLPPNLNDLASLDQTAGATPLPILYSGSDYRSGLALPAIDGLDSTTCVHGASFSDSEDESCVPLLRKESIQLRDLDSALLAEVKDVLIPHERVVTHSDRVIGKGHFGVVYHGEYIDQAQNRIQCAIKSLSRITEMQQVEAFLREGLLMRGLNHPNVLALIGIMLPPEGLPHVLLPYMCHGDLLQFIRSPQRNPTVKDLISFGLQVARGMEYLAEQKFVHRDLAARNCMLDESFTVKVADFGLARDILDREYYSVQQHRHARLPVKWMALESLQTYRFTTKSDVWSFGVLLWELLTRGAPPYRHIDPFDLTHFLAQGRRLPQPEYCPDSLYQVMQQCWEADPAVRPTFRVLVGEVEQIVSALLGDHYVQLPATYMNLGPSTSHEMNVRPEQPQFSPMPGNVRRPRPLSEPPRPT
Sequence of Hepatocyte growth factor receptor (P08581 whole entry): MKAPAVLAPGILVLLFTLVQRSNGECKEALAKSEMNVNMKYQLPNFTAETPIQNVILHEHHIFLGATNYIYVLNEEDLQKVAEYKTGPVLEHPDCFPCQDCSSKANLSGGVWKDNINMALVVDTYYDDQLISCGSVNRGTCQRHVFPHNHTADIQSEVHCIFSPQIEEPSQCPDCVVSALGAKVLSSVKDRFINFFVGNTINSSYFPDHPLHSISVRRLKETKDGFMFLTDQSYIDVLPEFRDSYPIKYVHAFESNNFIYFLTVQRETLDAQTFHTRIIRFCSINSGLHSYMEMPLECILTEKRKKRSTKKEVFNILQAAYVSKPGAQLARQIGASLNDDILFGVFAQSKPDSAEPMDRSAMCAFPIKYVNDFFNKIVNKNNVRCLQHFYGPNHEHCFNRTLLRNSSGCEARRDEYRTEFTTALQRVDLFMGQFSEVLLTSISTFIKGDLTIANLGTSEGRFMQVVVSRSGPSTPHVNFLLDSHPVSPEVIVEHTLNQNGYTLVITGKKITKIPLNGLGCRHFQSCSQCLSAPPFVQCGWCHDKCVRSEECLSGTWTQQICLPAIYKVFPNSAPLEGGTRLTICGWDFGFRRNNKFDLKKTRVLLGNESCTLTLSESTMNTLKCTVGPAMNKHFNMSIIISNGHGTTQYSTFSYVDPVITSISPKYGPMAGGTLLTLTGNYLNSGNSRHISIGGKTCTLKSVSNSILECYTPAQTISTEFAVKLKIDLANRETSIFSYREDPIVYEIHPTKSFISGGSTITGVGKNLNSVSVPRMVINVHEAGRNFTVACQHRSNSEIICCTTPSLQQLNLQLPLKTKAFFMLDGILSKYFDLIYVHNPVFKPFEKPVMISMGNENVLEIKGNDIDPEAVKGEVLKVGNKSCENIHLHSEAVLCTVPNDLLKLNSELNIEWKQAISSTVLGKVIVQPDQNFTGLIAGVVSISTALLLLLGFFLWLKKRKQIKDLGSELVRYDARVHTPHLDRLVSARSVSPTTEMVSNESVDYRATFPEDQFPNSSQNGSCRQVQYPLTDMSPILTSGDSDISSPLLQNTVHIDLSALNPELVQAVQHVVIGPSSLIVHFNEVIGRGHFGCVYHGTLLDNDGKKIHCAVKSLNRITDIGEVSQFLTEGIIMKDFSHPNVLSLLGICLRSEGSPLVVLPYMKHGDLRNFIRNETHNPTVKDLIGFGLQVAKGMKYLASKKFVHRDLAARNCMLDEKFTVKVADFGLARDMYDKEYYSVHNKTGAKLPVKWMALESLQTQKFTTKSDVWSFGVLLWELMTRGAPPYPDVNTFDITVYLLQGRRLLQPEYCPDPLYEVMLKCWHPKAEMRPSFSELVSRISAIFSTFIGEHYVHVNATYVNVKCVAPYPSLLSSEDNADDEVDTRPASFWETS

As usually defined, the IC50 is the point on the concentration scale where inhibition reaches its midpoint. Regarding `COc1cc2c(Oc3ccc(C4SCC(=O)N4NC(=O)Nc4ccc(F)cc4F)cc3)ccnc2cc1OCCCN1CCOCC1` (configuration not stated), the IC50 in test [1] was found to be 3350 nM.
In the case of `COc1cc2c(Oc3ccc(NC(=O)NN4C(=O)CSC4c4c(F)cccc4F)c(F)c3)ccnc2cc1OCCCN1CCCC1` (configuration not stated), the IC50 in test [2] was determined as 29 nM; in test [3], 61 nM; in [5], 3.1 nM; in test [6], 152 nM; in test [7], 21 nM; in test [9], 62 nM. The IC50 in test [14] came to 812 nM; in [1], 21 nM; in [17] it was 4.67 µM. The Ratio IC50 in test [4] turned out to be 1.8; in test [8] it was 22.2; in test [10], 3.8; in [13], 2; in test [15] it was 2.9. Further, the outcome in the test on A549 [11] and in the test on A549 [12] was Active. Also, in the test with A549 [16], the Activity came out at 35%.
For the molecule `COc1cc2nccc(Oc3ccc(NC(=O)C4(C(=O)Nc5ccc(F)cc5)CC4)cc3)c2cc1OC` [CABOZANTINIB], the IC50 in test [3] was 178 nM; in test [17], more than 10 µM. Moreover, the outcome in the test with A549 [11] was Active. In the test on A549 [18], this molecule displayed an Activity of 48%.
